From PubChem
CRFR2-BP antag – CRF-BP/CRF-R2 complex antagonism; inhibition, % at 11.8 µM; HEK293 CRF-R2/CRF-BP, CRF-induced calcium fluorescence; actives 0.59% (n = 350,000);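 active = inhibition of the ligand-induced calcium signal above about 50% at the single tested concentration, limit read from the data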
DDE Tn7 FP inh – inhibitors of Tn7 peptide binding to human fibrin DD(E) | P02675 | FP displacement of FITC-Tn7 peptide from fibrin DD(E); 0% = median of compound wells per plate | inhibition, % at 8.3 µM | actives 0.13% (n = 370,000) | AID 720508;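 active = inhibition above the mean of compounds falling within the control limits plus 3 SD of them, cut at about 14% in these data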;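 also: 0% = plate median of compound wells and 100% = 10 µM Aha-Tn7 peptide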
Target sequence (P02675 whole entry, looked up): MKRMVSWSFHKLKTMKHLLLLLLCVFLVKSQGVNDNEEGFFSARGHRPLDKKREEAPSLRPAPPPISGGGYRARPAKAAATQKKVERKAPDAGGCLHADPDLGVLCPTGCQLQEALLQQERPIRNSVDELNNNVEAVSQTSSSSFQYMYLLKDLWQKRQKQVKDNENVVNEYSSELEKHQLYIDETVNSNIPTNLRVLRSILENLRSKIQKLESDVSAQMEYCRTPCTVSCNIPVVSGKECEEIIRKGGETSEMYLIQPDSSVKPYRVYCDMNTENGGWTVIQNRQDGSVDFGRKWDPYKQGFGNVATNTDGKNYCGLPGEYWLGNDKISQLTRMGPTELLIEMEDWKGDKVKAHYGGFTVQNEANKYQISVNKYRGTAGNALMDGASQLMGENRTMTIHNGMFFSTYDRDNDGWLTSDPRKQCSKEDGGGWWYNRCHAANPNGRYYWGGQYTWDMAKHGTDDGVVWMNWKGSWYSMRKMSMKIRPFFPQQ
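Assay system: Fibrin-DD(E) protein isolated from polymerized human fibrin clots; read-out basis: percent inhibition; medium: Tris/NaCl/CaCl2 buffer, pH 7.8; signal: FP measurement; incubation: 10 min plus 3 h, room temperature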
CRFR2-BP ag – agonists of human CRF-binding protein/CRF-R2 receptor complex; HEK293 CRF-R2/CRF-BP, calcium dye fluorescence (FLIPR); percent of saturating CRF peptide response; activation, % at 13.2 µM; AID 588473; actives 0.46% (n = 350,000);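 active = activation of at least 50%, plus an integration ratio under a set limit after plate pattern correction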;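 also: plate controls were neutral control wells without compound for no effect and CRF at EC100 for full effect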
Tn6 DDE FP – inhibitors of Tn6 peptide binding to human fibrin DD(E). P02675. Fibrin DD(E) TRITC-Tn6 fluorescence polarization displacement. inhibition, % at 8.3 µM. actives 0.21% (n = 370,000). AID 720509;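 active = inhibition above a per-campaign cutoff: mean of compounds within control limits plus 3 SD, cut at about 15% in these data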;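 also: 0% = median of all compound wells on the plate and 100% = blocking peptide control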
The depositor's hits bear a star; nt = no result given. The list is not random: actives were taken first. Their share in the collection is about 1.2%.

SMILES	CRFR2-BP antag	DDE Tn7 FP inh	CRFR2-BP ag	Tn6 DDE FP
COc1ccc(Cn2cc(CN3[C@@H](Cc4ccccc4)COc4cc(Br)ccc4S3(=O)=O)nn2)cc1	nt	-1.8	nt	-4.2
CN(C)c1ccc(NC(=O)COC(=O)c2ccc3c(c2)OCO3)cc1	-21.1	12.5	3.8	2.0
CCOC(=O)c1sc(N(Cc2ccccc2)C(=O)COC(=O)c2ccccc2O)nc1C	7.4	0.8	-1.3	-5.5
OC(CN1C2=NCCN2c2ccccc21)c1ccc2c(c1)OCO2 (stereo not drawn)	51.8*	-0.3	3.1	5.0
CCOC(=O)NC(O)C(=O)c1cccs1 (stereo not drawn)	64.8*	2.7	0.4	5.1
O=C1NC(=S)S/C1=C/c1ccc(N2CCOCC2)o1	-56.5	nt	52.0*	nt
Fc1ccc(C2CCCCN2Cc2nc(CC3CC3)no2)cc1 (stereo not drawn)	-0.1	0.9	0.7	-1.1
N#CC1=C(N)SC(N)=C(C#N)C1CCc1ccccc1	-41.1	-11.3	103.1*	1.2
CSc1ccc(-c2cc(=O)c3ccccc3o2)cc1	-36.3	-5.8	-1.5	-3.0
CCOC(=O)C1(CC2CCCCO2)CCN(Cc2nccn2-c2ccc(OC)cc2)CC1 (stereo not drawn)	52.3*	9.2	-2.8	-0.1
Cc1cccnc1C(NC(=O)C1CCN(CCCOc2ccc(F)cc2)CC1)c1ccccc1 (stereo not drawn)	nt	-0.3	nt	2.6
Cc1nnc(SCC(=O)N(C)Cc2ccccc2)[nH]c1=O	88.0*	3.4	-0.2	2.6
Cc1cccc2cc(/C=N/NC(=O)c3ccccc3O)c(Cl)nc12	9.0	2.5	55.1*	1.2
O=[N+]([O-])c1ccc(N=Nc2ccc(O)cc2O)cc1	26.4	-7.9	6.8	9.2
COc1ccc(NC(=O)CC(c2ccc(F)cc2)c2ccc(OC)cc2)cc1 (stereo not drawn)	2.4	-7.4	-0.5	6.5
O=C1NC[C@H](Cc2ccccc2)N(C[C@H]2CCCN2C[C@H](Cc2ccccc2)N2C[C@H](Cc3ccc(O)cc3)N(CCc3ccccc3)C(=O)C2=O)C1=O	-7.5	-2.6	0.4	-3.0
C=CCNC(=O)c1ccc(NC(=O)CC2SC(N3CCCC3)=NC2=O)cc1 (stereo not drawn)	3.1	-3.6	-0.4	0.2
CN1CCN(S(=O)(=O)c2ccc(NC(=O)Nc3cccc(Cl)c3)cc2)CC1	-8.8	2.5	0.6	-15.5
CN(Cc1ccccc1)C(=O)c1cccc(NC(=O)Cc2ccc(NC(=O)C3CCCN(C(=O)CCc4ccccc4)C3)cc2)c1 (stereo not drawn)	57.1*	-0.3	4.3	11.9
CN(C)c1ccc(/C=C/C(=O)c2cccnc2)cc1	-58.7	-18.0	120.3*	3.0
C[C@@H]1OC(C2CCCCC2)N(C)[C@H]2C[C@H]3c4[nH]c5c(-c6ccccc6)cccc5c4CCN3C(=O)[C@@H]12 (stereo partly drawn)	nt	3.4	nt	-1.9
CCc1ccc(C2C(C#N)=C(N)SC(N)=C2C#N)cc1	-25.6	0.3	50.2*	1.1
O=S(=O)(N[C@@H]1CCCC[C@@H]1N1CCOCC1)c1ccc(Cl)cc1	nt	-3.1	nt	-2.0
COc1ccc(CNS(=O)(=O)/C=C/c2ccccc2CNC(=O)OC(C)(C)C)cc1	nt	-3.0	nt	-2.5
O=C1S/C(=C\c2ccc(N3CCOCC3)o2)C(=O)N1Cc1ccc(F)cc1	-9.4	nt	31.7	nt
SMILES	CRFR2-BP antag	DDE Tn7 FP inh	CRFR2-BP ag	Tn6 DDE FP
Cc1cc(C)nc(SCCC(=O)Nc2ccccc2)n1	15.8	-10.5	2.5	1.0
CCN(c1ccccc1)c1nc(C#N)nc(N(CC)c2ccccc2)n1	82.7*	7.4	1.0	4.0
CC(C)CC1C(C#N)=C(N)SC(N)=C1C#N	-56.4	8.6	50.2*	8.4
O=C(COC(=O)c1ccc([N+](=O)[O-])s1)Nc1cccc(S(=O)(=O)NC2=NCCCCC2)c1	68.3*	3.6	-1.0	-0.7
COc1ccc(N2C(=O)CSC23C(=O)N2c4c(cccc43)C(C)=CC2(C)C)cc1 (stereo not drawn)	84.0*	0.3	-5.8	-6.2
C/C=C/C(=O)Nc1cccc(C2=NOC3(C2)C[C@@H](C(N)=O)N(C(=O)c2cc([N+](=O)[O-])cc([N+](=O)[O-])c2C)C3)c1 (stereo partly drawn)	-245.1	2.3	232.2*	1.2
C#CCCCN([C@H](C(=O)OC)C(C)C)S(=O)(=O)c1ccccc1Br	nt	-8.3	nt	-4.1
Cc1c(N2CCCCC2)[nH]c2ccccc12	26.1	-8.3	25.2	-3.6
Cc1cccc(-c2nc(CS(=O)CC(=O)N3CC(C)CC(C)C3)c(C)o2)c1 (stereo not drawn)	54.9*	6.0	-0.6	0.6
Cn1c(N)c(-c2ccccc2)c2ccc([N+](=O)[O-])cc2c1=O	-124.7	-9.3	123.2*	1.1
COC(=O)c1cccc(NC(=S)N2CCCCC2)c1	25.8	-9.2	-0.2	-0.5
FC(F)(F)c1ccccc1C(C#Cc1ccccc1)NCc1ccc2c(c1)OCO2 (stereo not drawn)	nt	6.4	nt	-5.8
CCC(c1nnnn1C1CCCC1)N1CCN(C/C=C/c2ccccc2)CC1 (stereo not drawn)	nt	-5.0	nt	-0.2
CCC(=O)Nc1cccc(-n2nnnc2SCC(=O)N2CCCCC2)c1	-164.5	9.6	88.8*	-8.1
COc1ccc(Cn2c(NC(=O)c3ccccc3)nc(Cc3ccccc3)c2Cc2ccccc2)cc1	nt	4.4	nt	-1.1
Cc1onc(-c2ccccc2)c1C(=O)NNC(=S)NC(=O)c1ccc(Cl)cc1Cl	-137.4	-0.5	217.4*	-3.5
COc1ccc(S[C@]2(C(=O)N3CCN(c4ncccn4)CC3)CC(=O)N(c3ccc(C#N)cc3)[C@@H]2c2ccc(OC)cc2)cc1	nt	-0.2	nt	2.1
Cc1ccc(CCNC(=O)C2CCC(=O)N2C(C)C)cc1 (stereo not drawn)	-22.2	0.6	9.7	5.2
CCC1(c2ccc(F)cc2)NC(=O)N(CC(=O)c2cc(C)n(C3CC3)c2C)C1=O (stereo not drawn)	-46.4	1.1	65.9*	-1.3
Cc1c(C(=O)Nc2cccc(F)c2)cnn1-c1ccccc1	0.1	-0.5	2.6	-3.2
COc1ccc(C(C)=NNc2ccc([N+](=O)[O-])cc2S(=O)(=O)Nc2ccccc2C(=O)O)c(OC)c1	65.7*	6.7	-2.4	8.1
CC1(c2ccccc2Cl)NC(=O)N(CC(=O)N2CCc3ccccc3C2)C1=O (stereo not drawn)	-3.5	5.3	-0.5	-0.1
Cc1nn(-c2cc(C(F)(F)F)ccc2Cl)c2nc(C(Cl)(Cl)Cl)[nH]c(=O)c12	52.1*	-5.9	0.5	-6.2
Cc1cccc(C(=O)N2CCc3ccccc3C2)c1[N+](=O)[O-]	85.2*	-0.5	-5.2	-3.3
CC1CCCCN1C(C(=O)O)c1ccccc1 (stereo not drawn)	64.9*	-8.4	-1.4	-5.8
O=C1/C(=N\S(=O)(=O)c2cccs2)C([n+]2cccc(Cc3ccccc3)c2)=C([O-])c2ccccc21	-62.3	nt	62.3*	nt
CC1CCC2(CCC(=O)N2CCCOC(=O)NC(C)(C)C)CC1 (stereo not drawn)	nt	3.6	nt	-3.5
